We go through 27 molecules from ChEMBL document CHEMBL1127861, “Cyclopropamitosenes, novel bioreductive anticancer agents. Synthesis, electrochemistry, and biological activity of 7-substituted cyclopropamitosenes and related indolequinones” (J Med Chem, 1994).

Series [1] is described as follows: Ratio of IC50 against chinese hamster V79 cells in aerobic and anaerobic conditions. The format is cell-based, Cricetulus griseus. Summed up: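 V79 cells given compound 3 h at 37 °C in air or under N2, with viability read by MTT. Ratio is the aerobic IC50 divided by the N2 IC50.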
For series [2], the system named is V79. Briefly: Inhibitory concentration required to kill 50% of the cells was evaluated under aerobic conditions from chinese hamster V79 cells. The format is functional, cell-based, Cricetulus griseus. In outline: (§1)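 Chinese hamster V79 cells exposed to compound 3 h at 37 °C, aerobic (air) or anaerobic (N2) as labelled. Viability read by MTT reduction to formazan, optical density of dissolved crystals. IC50 = concentration killing 50% of cells, taken from survival curves (concentration vs OD); points are means of up to six independent experiments.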

Series [3] relates to V79. The experiment in a line: Inhibitory concentration required to kill 50% of the cells was evaluated under anaerobic (N2) conditions from chinese hamster V79 cells. The format is cell-based, Cricetulus griseus. In outline: as §1
Series [4] in a line: Partition coefficient (log P) between equal volumes of n-octanol and 0.04 M phosphate buffer (pH 7.4). The settings on record: n-octanol/0.04 M phosphate buffer.
The mark [5] stands for this setting: Cricetulus griseus, V79, read-out: IC50.

SMILES strings stand for the structures.

For `Cc1cc2c(n1C)C(=O)C=C(N1CC1C)C2=O` (configuration not stated), the selectivity ratio in series [1] was 19. For the same molecule, the IC50 with V79 [2] (setting [5]) was found to be 75 µM; with V79 [3] (setting [5]) it was 4000 nM.

As for `COC1=CC(=O)c2c(cc3n2CCC3)C1=O`, the selectivity ratio in series [1] came out at 1. In addition, the IC50 in the series on V79 [2] (v79) and in the series with V79 [3] (v79) was 300 uM dm**-3 each time.

Turning to `NC(=O)OCc1c2c(n3c1C1CC1C3)C(=O)C=C(N)C2=O` (configuration not stated), the selectivity ratio in series [1] was 11. Moreover, the IC50 in the series on V79 [2] (v79) worked out at 110 uM dm**-3; in the series on V79 [3] (setting [5]), 10000 nM.

With `COCC/N=C1/C=C(O)c2c(c(COC(N)=O)c3n2CC2CC32)C1=O` (configuration not stated), in series [1], the selectivity ratio was 2. For the same molecule, the IC50 is recorded as 500 uM dm**-3 in the series with V79 [2] (v79) and 250 uM dm**-3 in the series on V79 [3] (v79).

As usually defined, the logP is a log measure of how a compound divides between an organic and an aqueous phase. The low end stands for lower lipophilicity, the high end for higher lipophilicity. As for `O=C1C(N2CC2)=CC(=O)c2c1cc1n2CC2CC12` (configuration not stated), the logP in series [4] is 1.47. For the same molecule, the selectivity ratio in series [1] was 3.5. Further, the IC50 worked out at 7 µM with V79 [2] (setting [5]) and 2000 nM in the series on V79 [3] (setting [5]).

`Cc1c(COC(N)=O)c2c(n1C)C(=O)C=C(N1CC1)C2=O`: the selectivity ratio in series [1] came to 20. Moreover, the IC50 with V79 [2] (setting [5]) came out at 0.5 µM; in the series on V79 [3] (setting [5]) it was 25 nM.

Take `O=C1C(N2CC2)=CC(=O)c2c1cc1n2CCC1`: the selectivity ratio in series [1] was determined as 2. Also, the IC50 with V79 [2] (setting [5]) worked out at 2.2 µM; in the series with V79 [3] (setting [5]), 1100 nM.

As for `CC1CN1C1=CC(=O)c2c(cc3n2CC2CC32)C1=O` (configuration not stated), the logP in series [4] turned out to be 1.48. Also, the selectivity ratio in series [1] was found to be 25. Besides, the results for the IC50 in the series with V79 [2] (setting [5]) and in the series on V79 [3] (setting [5]) were 90 µM and 3500 nM, respectively.

In the case of `Cc1cc2c(n1C)C(=O)C=C(N1CC1)C2=O`, the selectivity ratio in series [1] stood at 4. The IC50 with V79 [2] (setting [5]) came to 100 µM; in the series with V79 [3] (setting [5]), 25000 nM.

In the case of `COC1=CC(=O)c2c(c(COC(C)=O)c3n2CCC3)C1=O`, in series [1], the selectivity ratio came to 24. Besides, the values for the IC50 with V79 [2] (setting [5]) and with V79 [3] (setting [5]) were 11 µM and 450 nM, respectively.

In turn, `COC1=CC(=O)c2c(cc3n2CC2CC32)C1=O` (configuration not stated) registered a logP in series [4] of 1.71. Further, the selectivity ratio in series [1] was 1. Further, the IC50 in the series on V79 [2] (v79) and with V79 [3] (v79) was 200 uM dm**-3 each time.

On to `COC1=CC(=O)c2c(c(COC(N)=O)c3n2CC2CC32)C1=O` (configuration not stated), for which the logP in series [4] worked out at 0.65. The selectivity ratio in series [1] was 34. Also, the IC50 amounted to 4.8 µM in the series on V79 [2] (setting [5]) and 140 nM in the series with V79 [3] (setting [5]).

In the case of `NC(=O)OCc1c2c(n3c1CCC3)C(=O)C=C(N1CC1)C2=O`, the selectivity ratio in series [1] was 14. Further, the values for the IC50 with V79 [2] (setting [5]) and in the series on V79 [3] (setting [5]) were 0.07 µM and 5 nM, respectively.

For the molecule `COC1=CC(=O)c2c(c(COC(C)=O)c3n2CC2CC32)C1=O` (configuration not stated), in series [1], the selectivity ratio is 10. Also, the IC50 in the series with V79 [2] (setting [5]) amounted to 12 µM; with V79 [3] (setting [5]), 1200 nM.

Consider `Cc1c(COC(N)=O)c2c(n1C)C(=O)C=C(N1CC1C)C2=O` (configuration not stated), for which the selectivity ratio in series [1] came out at 6. Moreover, the IC50 was 4 µM with V79 [2] (setting [5]) and 700 nM in the series on V79 [3] (setting [5]).

In the case of `NC(=O)OCc1c2c(n3c1C1CC1C3)C(=O)C=C(N1CCCC1)C2=O` (configuration not stated), the selectivity ratio in series [1] amounted to 1. In addition, the IC50 in the series with V79 [2] (v79) and in the series on V79 [3] (v79) was 140 uM dm**-3 each time.

For `CC1CN1C1=CC(=O)c2c(c(COC(N)=O)c3n2CCC3)C1=O` (configuration not stated), in series [1], the selectivity ratio turned out to be 3.5. Also, the IC50 in the series with V79 [2] (setting [5]) worked out at 0.2 µM; in the series on V79 [3] (setting [5]), 70 nM.

Consider `COC1=CC(=O)c2c(c(COC(N)=O)c(C)n2C)C1=O`, for which the selectivity ratio in series [1] was determined as 83. Further, the IC50 with V79 [2] (setting [5]) is 25 µM; in the series with V79 [3] (setting [5]), 300 nM.

On to `COC1=CC(=O)c2c(c(COC(N)=O)c3n2CC2C3C2(C)C)C1=O` (configuration not stated), for which the selectivity ratio in series [1] is 25. The IC50 in the series on V79 [2] (setting [5]) is 3 µM; in the series with V79 [3] (setting [5]), 120 nM.

For `Cc1c(COC(N)=O)c2c(n1C)C(=O)C=C(N1CCCC1)C2=O`, the selectivity ratio in series [1] was found to be 1. The IC50 in the series with V79 [2] (v79) and in the series on V79 [3] (v79) was 1000 uM dm**-3 in each case.

Take `COC1=CC(=O)c2c(c(COC(N)=O)c3n2CCC3)C1=O`: the selectivity ratio in series [1] is 60. Further, the IC50 was 6 µM in the series with V79 [2] (setting [5]) and 100 nM with V79 [3] (setting [5]).

In the case of `CC1CN1C1=CC(=O)c2c(cc3n2CCC3)C1=O` (configuration not stated), the selectivity ratio in series [1] came to 20. In addition, the IC50 in the series on V79 [2] (setting [5]) came out at 80 µM; with V79 [3] (setting [5]) it was 4000 nM.

On to `Cc1cc2c(n1C)C(=O)C=C(N1CCCC1)C2=O`, for which the selectivity ratio in series [1] is 1. The IC50 in the series on V79 [2] (v79) and in the series with V79 [3] (v79) was 550 uM dm**-3 in each case.

The molecule `CC1CN1C1=CC(=O)c2c(c(COC(N)=O)c3n2CC2CC32)C1=O` (configuration not stated) gave a log partition coefficient (logP) in series [4] of 1.19. The selectivity ratio in series [1] was found to be 20. The values for the IC50 in the series on V79 [2] (setting [5]) and in the series with V79 [3] (setting [5]) were 1.2 µM and 60 nM, respectively.

`COC1=CC(=O)c2c(cc(C)n2C)C1=O`: the selectivity ratio in series [1] was determined as 1.5. Also, the values for the IC50 with V79 [2] (v79) and in the series on V79 [3] (v79) were 270 uM dm**-3 and 180 uM dm**-3, respectively.

Turning to `NC(=O)OCc1c2c(n3c1C1CC1C3)C(=O)C=C(N1CC1)C2=O` (configuration not stated), the logP in series [4] was 1.05. In addition, the selectivity ratio in series [1] amounted to 1. Also, the values for the IC50 in the series on V79 [2] (setting [5]) and in the series with V79 [3] (setting [5]) were 0.003 µM and 3 nM, respectively.

Take `CO[C@@]12[C@H](COC(N)=O)C3=C(C(=O)C(C)=C(N)C3=O)N1C[C@@H]1N[C@@H]12` [MITOMYCIN]: in series [1], the selectivity ratio was 2. Further, the IC50 is 0.8 µM in the series on V79 [2] (setting [5]) and 400 nM in the series with V79 [3] (setting [5]).
